Drawing on the RNAGym collection of RNA variant scans (doi:10.1101/gad.245936.114), this text covers nonsense suppression for 54 variants.

First the molecules themselves.
B1: tRNA (parent)
chain: CUCUCGGUAGCCAAGUUGGUUUAAGGCGCAAGACUUUAAUUUAUCACUACGAAAUCUUGAGAUCGGGCGUUCGACUCGCCCCCGGGAGAUUUUUUCCUCGAGCAA

Variants at the floor of the assay were thinned out. Some results are limits rather than exact numbers.

The variants in this series derive from B1. The series is described as follows: nonsense suppression (GFP-seq) (ratio to wild type); higher = more function; SUP4oc tRNA, yeast GFP reporter sort-seq. In outline:
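To measure nonsense suppression, tRNA variants from a library carrying ~3% random mutations were integrated into the yeast genome alongside RFP and a GFP ochre reporter under galactose control. Growth took place in raffinose/galactose medium supplemented with 80 mg/L adenine, followed by sorting into GFP/RFP bins and Illumina sequencing of each bin (phred ≥30). For each variant with ≥100 reads and ≥30 cells, the bin median GFP/RFP values were weighted by its estimated cell share per bin and referenced to the unmutated parent tRNA.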
As for CUCUCGGUAGCCAAGUUGGUUUAAGACGCAAGACUUUAAUUUAUCACUACGAAAUCUUGAGAUCGGGCGUGCGACUCGCCCCCGGGAGAUUUUUUCCUCGAGCAA, the nonsense suppression was ≤ 0.026.

For CUCUCGGUAGCCAAGUUGGUUUAAGACGCAAGACUUUAAUUUAUCACUACGAAAUCUUGAGAUCGGGCGAUCGACUCGCCCCCGGGAGAUUUUUUCCUCGAGCAA, the nonsense suppression was ≤ 0.026.

With CUCUCGGUAGCCAAGUUGGUUUAAUGCGCAAGACUUUAAUUUAUCACUACGAAAUCUUGAGACCGGGCGUUCGACUCGACCCCGGGAGAUUUUUUCCUCGAGCAA, the nonsense suppression is ≤ 0.026.

As to CUCUCGGUAGCCAAGUUGGUUUAACGCGCAAGACUUUAAUUUAUCACUACGAAUUCUUGAGAUCGGGCGUUCGACUCGCCCCCGGGAGAUUUUUUCCUCGAGCAA, the nonsense suppression turned out to be 0.0708.

For CUCUCGGUAGCCAAGUUGGUUUAAUGCGCAAGACUUUAAUUUAUCACUACGAAAUCUUGAAAUCGGUCGUUCGACUCGCCCCCGGGAGAUUUUUUCCUCGAGCAA, the nonsense suppression was ≤ 0.026.

For the variant CUCUCGGUAGCCAAGUUGGUUUAAUGCGCAAGACUUUAAUUUAUCACUACGAAAUCUUGAGAUCGGGCGUUCGAUUCGCCCCCGGGAGAUUUUUUCCUCGAGCAA, the nonsense suppression was ≤ 0.026.

Turning to CUCUCGGUAGCCAAGUUGGUUUAACGCGCACGACUUUAAUUUAUCACUACGAAAUCUUGAGAUCGGGCGUUCAACUCGCCCCCGGGAGAUUUUUUCCUCGAGCAA, the nonsense suppression was ≤ 0.026.

Consider CUCUCGGUAGCCAAGUUGGUUUAAAGCGCAAGACUUUAAUUUAUCACUACGAAAUCUUGAGAUCGGGCGUUCAACUCGCCCCCGGGAGAUUUUUUCCUCGAGCAA, for which the nonsense suppression came to 0.0508.

For CUCUCGGUAGCCAAGUUGGUUUAAAGCGCAAGACUUUAAUUUAUCACUACGAAAUCUUGAAAUCGGGCGUUCGACUCGCCCCCCGGAGAUUUUUUCCUCGAGCAA, the nonsense suppression is ≤ 0.026.

Turning to CUCUCGGUAGCCAAGUUGGUUUAAUGCUGAAGACUUUAAUUUAUCACUACGAAAUCUUGAGAUCGGGCGUUGGACUCGCCACCGGGAGAUUUUUUCCUCGAGCAA, the nonsense suppression was ≤ 0.026.

As for CUCUCGGUAGCCAAGUUGGUUUAAUGCGCAAGACUUUAAUUUAUCACUACGAAAUAUUGAGAUCGGGCGUUCGACUCGCCCCCGGUAGAUUUUUUCCUCGAGCAA, the nonsense suppression was ≤ 0.026.

On to CUCUCGGUAGCCAAGUUGGUUUAACGCGCAAGACUUUAAUUUAUCACUACGAAAUCUUGAGAUCGGGCGUUCGACUCGCCCCCGGGAGAUUUUUUCCUCGAGCAA, for which the nonsense suppression turned out to be 0.185.

For CUCUCGGUAGCCAAGUUGGUUUAAAUCGCAAGACUUUAAUUUAUCACUACGAAAUGUUGAGAUCGGGCGUUCGACUCGCCCCCGGGAGAUUUUUUCCUCGAGCAA, the nonsense suppression was 0.0585.

In the case of CUCUCGGUAGCCAAGUUGGUUUAACGCGCUAGACUUUAAUUUAUCACUACGAAAUCUUGAGAUCGGGCGUUCGACUCGCCCCCGGGAGAUUUUUUCCUCGAGCAA, the nonsense suppression came to 0.0299.

As for CUCUCGGUAGCCAAGUUGGUUUAAUGCGCAAGAUUUUAAUUUAUCACUACGAAAUCUUAAGAUCGGGCGUUCGACUCGCCCCCGGGAGAUUUUUUCCUCGAGCAA, the nonsense suppression turned out to be 1.15.

Take CUCUCGGUAGCCAAGUUGGUUUAAGCCGCAAGAUUUUAAUUUAUCACUACGAAAUCUUGAAAUCGGGCGUUCGACUCGCCCACGCAAGAUUUUUUCCUCGAGCAA: the nonsense suppression is ≤ 0.026.

Turning to CUCUCGGUAGCCAAGUUGGUUUAAUGCGCAAGACUUUAAUUUAUCACUACGAAUUCUUGAGAUCGGGCGUUCGACUCCCCCCCGGGAGAUUUUUUCCUCGAGCAA, the nonsense suppression is ≤ 0.026.

On to CUCUCGGUAGCCAAGUUGGUUUAAGCCGCAAGACUUUAAUUUAUCACUACGAAAUCUUGAGAUCGGGCGUUCGACUCUCCCACGGGAGAUUUUUUCCUCGAGCAA, for which the nonsense suppression was ≤ 0.026.

With CUCUCGGUAGCCAAGUUGGUUUAAAGCGCAAUACUUUAAUUUAUCACUACGAAAUCUUGAGAUCGGGCGUUCGACUCGCCCCCGGGAGAUUUUUUCCUCGAGCAA, the nonsense suppression is ≤ 0.026.

Take CUCUCGGUAGCCAAGUUGGUUUAACGCGCAAGACUUUAAUUUAUCACUACGAAAUCUUGAGAACGGGCGUUCGACUCGCCCCCGGGAGAUUUUUUCCUCGAGCAA: the nonsense suppression is ≤ 0.026.

As for CUCUCGGUAGCCAAGUUGGUUUAAGACGCAAGACUUUAAUUUAUCACUACGAAAUCUUGAGAUCGGGCGUUCGACUGGCCCCCGGGAGAUUUUUUCCUCGAGCAA, the nonsense suppression was ≤ 0.026.

In the case of CUCUCGGUAGCCAAGUUGGUUUAAUGCGCAAGACUUUAAUUUAUCACUACGAAAUCUUGGAAUCGGGCGUUCGACUCGCCCCCGGGAGAUUUUUUCCUCGAGCAA, the nonsense suppression is ≤ 0.026.

Take CUCUCGGUAGCCAAGUUGGUUUAACGCGCGAGUCUUUAAUUUAUCACUACGAAAUCUUGAGAUCGGGCGUUCGACUCGCCCCCGGGAGAUUUUUUCCUCGAGCAA: the nonsense suppression was ≤ 0.026.

As to CUCUCGGUAGCCAAGUUGGUUUAACGCGCAAGACUUUAAUUUAUCACUACGAAAUCUUGGGAUCGGGCGUUCGACUCGCCCCCGGGAGAUUUUUUCCUCGAGCAA, the nonsense suppression was determined as 0.0619.

With CUCUCGGUAGCCAAGUUGGUUUAAUGCGCAAGACUUUAAUUUAUCACUACGAAAUCUUGAAAUCGGGCGUUCGACUCGCCCGCGGGAUAUUUUUUCCUCGAGCAA, the nonsense suppression was ≤ 0.026.

For the variant CUCUCGGUAGCCAAGUUGGUUUAAGAAGCAAGACUUUAAUUUAUCACUACGAAAUCUUGAGAUCGGGCGUUCGACUCGCCCCCGGGAGAUUUUUUCCUCGAGCAA, the nonsense suppression was ≤ 0.026.

With CUCUCGGUAGCCAAGUUGGUUUAAGAGGCAAGACUUUAAUUUAUCACUACGAAAUCUUGAGAUCGGGCGUUCGACUCGCCCCCGGGAGAUUUUUUCCUCGAGCAA, the nonsense suppression is ≤ 0.026.

CUCUCGGUAGCCAAGUUGGUUUAAUGCGCAAGACUUUAAUUUAUCACUACGAAAUCUUGAUAUCGGGUGUUCGACUCGCCCCCGGGAGAUUUUUUCCUCGAGCAA: the nonsense suppression is ≤ 0.026.

Consider CUCUCGGUAGCCAAGUUGGUUUAAGCCGCAAGACUUUAAUUUAUCACUACGAAAUCUUGAAAUCGGGCGUUCGACUCGCCCCCGGGAGAUUUUUUCCUCGAGCAA, for which the nonsense suppression is ≤ 0.026.

In the case of CUCUCGGUAGCCAAGUUGGUUUAAUGCGCAAGACUUUAAUUUAUCACUACGAAAUCUUGAGAGCGGGCGUUCGACUCGCCCCCGGGAGAUUUUUUCCUCGAGCAA, the nonsense suppression was determined as 0.0371.

Take CUCUCGGUAGCCAAGUUGGUUUAAGCCGCAAGACUUUAAUUUAUCACUACGAAAUCUUGAGAUCGGGCGUUCGACUCGCCUCCGGGAGAUUUUUUCCUCGAGCAA: the nonsense suppression was ≤ 0.026.

CUCUCGGUAGCCAAGUUGGUUUAAGCCGCAAGACUUUAAUUUAUCACUACGAAAUCUUGAGAUCGGACGUUCGACUCGCCCCCGGGAGAUUUUUUCCUCGAGCAA: the nonsense suppression was ≤ 0.026.

As to CUCUCGGUAGCCAAGUUGGUUUAAGACGCAAGACUUUAAUUUAUCACUACGAAAUCUUGAGAUCAGGCGUUCGACUCGCCCCCGGAAGAUUUUUUCCUCGAGCAA, the nonsense suppression is ≤ 0.026.

As for CUCUCGGUAGCCAAGUUGGUUUAAAGCGCAAGACUUUAAUUUAUCACUACGAAAUCUUCAGACCGGGCGUUCGACUCGCCCCCGGGAGAUUUUUUCCUCGAGCAA, the nonsense suppression was ≤ 0.026.

For CUCUCGGUAGCCAAGUUGGUUUAAAGCGCAAGACUUUAAUUUAUCACUACGAAAUCUUGAGAUCGGGCGCUCUACUCGCCCCCGGGAGAUUUUUUCCUCGAGCAA, the nonsense suppression is ≤ 0.026.

For the variant CUCUCGGUAGCCAAGUUGGUUUAAGACGCACGACUUUAAUUUAUCACUACGAAAUCUUGAGAUCGGGCGUUCGACUCGCCCCCGGGAGAUUUUUUCCUCGAGCAA, the nonsense suppression was ≤ 0.026.

With CUCUCGGUAGCCAAGUUGGUUUAAACCGCAAGACUUUAAUUUAUCACUACGAAAUCUUGAGAUCGGGCGUUCGACUCGCCCCCGGGAGAUUUUUUCCUCGAGCAA, the nonsense suppression was ≤ 0.026.

With CUCUCGGUAGCCAAGUUGGUUUAACGGGCAAGACUUUAAUUUAUCACUACGAAAUCUUGAGAUCGGGCGUUCGACUCGCCCCCGGGAGAUUUUUUCCUCGAGCAA, the nonsense suppression was ≤ 0.026.

Regarding CUCUCGGUAGCCAAGUUGGUUUAACGCGCAAGACUUUAAUUUAUCACUACGAAAUCUUGAGAUCGGGCGUUCGACUCGCCCCCGGGAGUUUUUUUCCUCGAGCAA, the nonsense suppression was ≤ 0.026.

As to CUCUCGGUAGCCAAGUUGGUUUAACGCGCAAGACUUUAAUUUAUCACUACGAAAUCUUGAGAUCGGGCGUUCGAAUCGCCCCCGGGAGAUUUUUUCCUCGAGCAA, the nonsense suppression was determined as 0.826.

Consider CUCUCGGUAGCCAAGUUGGUUUAACGCGCAAGAAUUUAAUUUAUCACUACGAAAUCUUGAGAUCGGGCGUUCGACUCGCCCCCGGGGGAUUUUUUCCUCGAGCAA, for which the nonsense suppression was ≤ 0.026.

As to CUCUCGGUAGCCAAGUUGGUUUAAUGCGCAAGACUUUAAUUUAUCACUACGAAAUCUGGAGAUCGGGGGUUCGACUCGCCCCCGGGAGAUUUUUUCCUCGAGCAA, the nonsense suppression was ≤ 0.026.

For CUCUCGGUAGCCAAGUUGGUUUAAUGCGCAAGACUUUAAUUUAUCACUACGAAAUCUUGCGAUCGGGCGUUCGACUCGCCCCCGGGAGAUUUUUUCCUCGAGCAA, the nonsense suppression is ≤ 0.026.

Regarding CUCUCGGUAGCCAAGUUGGUUUAAAGCGCAAGACUUUAAUUUAUCACUACGAAAUCCUGAGAUCGGGCGUUCGACUCGCCCCCGGGAGAUUUUUUCCUCGAGCAA, the nonsense suppression is ≤ 0.026.

Turning to CUCUCGGUAGCCAAGUUGGUUUAAGACGGGAGGCUUUAAUUUAUCACUACGAAAUCUUGAGAUCGGGCGUUCGACUCGCCCCCGGGAGAUUUUUUCCUCGAGCAA, the nonsense suppression was ≤ 0.026.

Turning to CUCUCGGUAGCCAAGUUGGUUUAACGCGCAAGACUUUAAUUUAUCACUACGAAAUCUUGAGAUCGGGCGUUCGACUUGCGCCCGGGAGAUUUUUUCCUCGAGCAA, the nonsense suppression is ≤ 0.026.

As to CUCUCGGUAGCCAAGUUGGUUUAAGCCGUAAGACUUUAAUUUAUCACUACGAAAUCUUGAGAUCGGUCGUUCGACUCGCCCCCGGGAGAUUUUUUCCUCGAGCAA, the nonsense suppression was ≤ 0.026.

Turning to CUCUCGGUAGCCAAGUUGGUUUAAGCCGGAAGACUUUAAUUUAUCACUACGAAAUCUUGAGAUCGGGCGUUCGACUCGCCCCCGGGAGAUUUUUUCCUCGAGCAA, the nonsense suppression was determined as 0.0685.

Consider CUCUCGGUAGCCAAGUUGGUUUAAAGCGCAAUACUUUAAUUUAUCACUACGAAAUCUUGAGAUCGGGCGUGCGACUCGCCCCCGGGAGAUUUUUUCCUCGAGCAA, for which the nonsense suppression was ≤ 0.026.

Turning to CUCUCGGUAGCCAAGUUGGUUUAACGCCCAAGACUUUAAUUUAUCACUACGAAAUCUUGAGUUCGGGCGUUCGACUCGCCCCCGGGAGAUUUUUUCCUCGAGCAA, the nonsense suppression was ≤ 0.026.

For the variant CUCUCGGUAGCCAAGUUGGUUUAAGCCGCAAGACUUUAAUUUAUCACUACGAAAUCUUGCGAUCGGGCGUUCGACUCGCCCCCGGGAGAUUUUUUCCUCGAGCAA, the nonsense suppression turned out to be 0.027.

Take CUCUCGGUAGCCAAGUUGGUUUAAUGCGCAAGAAUUUAAUUUAUCACUACGAAAUCUUGAGAUCGGGCGUACGACACGCCCCCGGGAGAUUUUUUCCUCGAGCAA: the nonsense suppression is ≤ 0.026.

Take CUCUCGGUAGCCAAGUUGGUUUAAUGCGCAAGACUUUAAUUUAUCACUACGAAAUCUUGAGAUCGGGCGUUCUACUCGCCCCCGGGAGAUUUUUUCCUCGAGCAA: the nonsense suppression is ≤ 0.026.

On to CUCUCGGUAGCCAAGUUGGUUUAACGCGCAAGACUUUAAUUUAUCACUACGAAAUCUUGAGAUCGGGUGUUCGACUCGCCCCCGGGAGAUUUUUUCCUCGAGCAA, for which the nonsense suppression came out at 0.031.
